Bioassay records (PubChem BioAssay)
The list is not random: actives were taken first. Their share in the collection is about 1.5%.
VLA-4 inh – inhibition in human VLA-4 binding assay, primary screen, VLA-4 allosteric modulator project, MLPCN library, flow cytometry, VLA-4 expressing cells; AID 2557, 2010; 330,000 compounds, 0.2% hits; Integrin alpha-4 (Homo sapiens), P13612; ligand binding flow cytometry; inhibition, % (about 7 µM as worked out from the volumes in the protocol); in the data active = inhibition above about 50%
Target sequence (P13612 whole entry, looked up): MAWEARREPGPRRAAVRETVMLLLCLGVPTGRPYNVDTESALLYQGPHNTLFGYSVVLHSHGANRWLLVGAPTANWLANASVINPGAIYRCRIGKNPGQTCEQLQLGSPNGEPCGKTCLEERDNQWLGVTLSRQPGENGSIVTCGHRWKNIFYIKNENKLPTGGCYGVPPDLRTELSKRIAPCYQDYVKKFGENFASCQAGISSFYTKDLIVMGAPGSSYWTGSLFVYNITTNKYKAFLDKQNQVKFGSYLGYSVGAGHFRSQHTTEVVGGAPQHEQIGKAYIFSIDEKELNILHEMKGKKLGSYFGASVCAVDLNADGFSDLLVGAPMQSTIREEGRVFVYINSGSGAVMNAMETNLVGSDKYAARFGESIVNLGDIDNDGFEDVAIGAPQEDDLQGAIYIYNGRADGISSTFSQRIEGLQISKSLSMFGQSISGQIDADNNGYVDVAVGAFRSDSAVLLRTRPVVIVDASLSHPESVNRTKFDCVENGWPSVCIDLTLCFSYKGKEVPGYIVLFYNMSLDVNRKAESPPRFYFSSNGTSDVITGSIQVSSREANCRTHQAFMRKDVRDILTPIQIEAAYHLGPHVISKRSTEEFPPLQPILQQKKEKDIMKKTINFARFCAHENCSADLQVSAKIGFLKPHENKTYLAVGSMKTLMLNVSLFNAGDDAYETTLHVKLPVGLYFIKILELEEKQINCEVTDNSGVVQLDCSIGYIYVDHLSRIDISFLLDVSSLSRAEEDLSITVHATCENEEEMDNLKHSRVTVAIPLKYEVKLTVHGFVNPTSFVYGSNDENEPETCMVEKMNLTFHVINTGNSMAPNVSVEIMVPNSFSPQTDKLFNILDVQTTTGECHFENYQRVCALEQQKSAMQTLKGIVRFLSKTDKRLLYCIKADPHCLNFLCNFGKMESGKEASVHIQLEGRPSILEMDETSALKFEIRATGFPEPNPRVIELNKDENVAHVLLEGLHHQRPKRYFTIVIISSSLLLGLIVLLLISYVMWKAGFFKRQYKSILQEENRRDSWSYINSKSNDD
T cell HTS – modulators of CD8 T cell-vesicle binding, primary screen, mouse 2C CD8+ T cells, flow cytometry; 2C CD8+ T cell-vesicle binding; active compounds read low; response (vesicle binding), % at 7 µM; 330,000 compounds, 0.068% hits; AID 2052, 2009;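 active = response, share of CD8 T cells binding vesicles, and their 90th percentile fluorescence all below set limits, cut at about 80% in these data, passing the limit was not always enough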;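 also: values below 100% mean blocked vesicle binding to the CD8+ T cells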
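Read-out – percent CD8+ FL2 mean versus row control · System – murine 2C transgenic CD8+ T lymphocytes · Times – 1.5 h cell–vesicle binding at 37 °C, then 20 min icy labelling · Control set – naked vesicles low, QL9 vesicles with vehicle high · Detection – cytometric PE anti-B7-1 and Alexa647 anti-CD8 signals after 1% paraformaldehyde fixation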
CHT allo act – CHT positive allosteric modulators, primary screen, cell-based, membrane potential dye, choline EC20; High affinity choline transporter 1 (Homo sapiens), Q9GZV3; CHT-expressing cells; active compounds read high; LV-AA mutant CHT in HEK293 cells; B-score at 10 µM; 310,000 compounds, 0.49% hits;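 active = initial fluorescence not abnormally high and integrated response B-score, plate-corrected, over 3 SD above library mean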
CHT block – inhibitors of human choline transporter CHT; AID 488975, 2010; B-score at 10 µM; High affinity choline transporter 1 (Homo sapiens), Q9GZV3; CHT-expressing cells, membrane potential dye, choline response; active compounds read low; 310,000 compounds, 0.86% hits;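 active = B-score over 3 SD under the library average, and starting fluorescence ratio not unusually high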;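 also: choline stimulus applied at its EC90 after an EC20 pre-addition; B-score computed on integrated fluorescence ratio after choline addition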
VLA-4 allo CP – retest of VLA-4 allosteric modulators, confirmation, cell-based, cherry-picked plates, U937, HUTS-21 LIBS antibody | shares compounds with VLA-4 inh | U937 cells, HUTS-21 LIBS mAb binding, flow cytometry; LDV ligand present at threefold Kd | inhibition, % at 6.7 µM | 1,300 compounds, 2% hits | AID 2813, 2010; in the data active = inhibition above about 40%;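 also: 0% = ligand without compound and 100% = no ligand background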
Numbers without * were called inactive; i = inactive; . = no result given.

SMILES	VLA-4 inh	T cell HTS	CHT allo act	CHT block	VLA-4 allo CP
COc1cccc(NC(=S)N(CCCN2CCOCC2)C(C)c2cc3ccccc3o2)c1 (centres undefined)	14	283	i	i	.
Cc1cccc(N(C)S(=O)(=O)c2ccc3c(c2)C(C)(C)C(=O)N3C)c1	-16	682	i	i	-2
CCc1noc(C)c1C(=O)Nc1cccc2ncccc12	4	478	i	i	.
Cc1cc(C(=O)Nc2cccc(C)c2C)c2ccccc2n1	9	371	i	i	.
COc1cc(/C=C2/C(=N)N3C(=NC2=O)SN=C3S(C)(=O)=O)ccc1OS(=O)(=O)c1ccccc1	10	352	i	-6.2*	.
COc1ccc(-n2cc(CN3CCCC3)c(-c3cccc(F)c3)n2)cc1	-1	428	i	i	.
Cc1nc(N2CCN(C(=O)c3ccco3)CC2)c2c3c(sc2n1)CCCC3	-1	409	i	i	.
O=C(COC(=O)CN1C(=O)C2CCCCC2C1=O)NCc1ccc(Cl)cc1Cl (centres undefined)	5	230	.	.	.
COc1ccc(CCNC(=O)c2ccc3nc(N4CCCCC4)sc3c2)cc1OC	-4	127	i	i	2
COc1ccc(N2C(=O)CC(Sc3nc4c(cc3C#N)CCC4)C2=O)cc1 (centres undefined)	-3	142	i	i	.
Nc1nc2ccccc2n1CCOc1ccccc1Cl	-2	155	i	-14*	.
Cc1cc(=O)oc2cc(OCC(=O)N3CCC(C(N)=O)CC3)ccc12	19	236	i	i	.
CC1CC(C)CN(C(=O)C(Cc2ccccc2)NC(=O)c2ccccc2)C1 (centres undefined)	-3	150	i	i	.
COC(=O)C1CN(C(=O)COc2cccc(C)c2C)c2ccccc2O1 (centres undefined)	11	134	i	i	.
CCOc1ccccc1CNS(=O)(=O)c1ccc2c(c1)C(C)(C)C(=O)N2C	8	651	i	i	.
CC12CCC(=O)C=C1CCC1C2C(O)CC2(C)C1CCC2(O)C(=O)CO (centres undefined)	6	i	i	i	-184
CC(=O)Nc1ccc(NC(=O)c2cc(S(=O)(=O)N3CCCCC3)ccc2N2CCOCC2)cc1	.	.	.	.	2
Cc1cc(S(=O)(=O)N2CCOCC2)ccc1NC(=O)c1ccc(F)cc1	16	198	i	i	.
O=C(NC1CCCC1)c1cccc(NC(=O)c2ccco2)c1	50*	192	i	i	12
CCOc1cc(C2C3=C(CC(C)(C)CC3=O)N(CCOC)C3=C2C(=O)CC(C)(C)C3)ccc1O	4	247	i	i	.
Cc1ccc(NC(=S)Nc2cccc3cnccc23)cc1	1	400	i	i	.
COc1ccc(Cc2c3cc(OC)c(OC)cc3cc[n+]2C)cc1OC	6	313	12*	i	.
O=C(Cn1c(=O)oc2ccccc21)N1CCCC1	1	224	i	i	-3
CCOC(=O)c1c(C)[nH]c(C(=O)COC(=O)CSC)c1C	91*	188	i	i	-7
CCN1CCCC1CNC(=O)C(=O)NC1CC1 (centres undefined)	46	234	i	i	-2
SMILES	VLA-4 inh	T cell HTS	CHT allo act	CHT block	VLA-4 allo CP
O=C(N/N=C/C1C(c2ccccc2)C1(Cl)Cl)c1cccc(Cl)c1 (centres undefined)	34	294	i	i	.
CC(NC(=O)/C(C#N)=C/c1ccc(Cl)c([N+](=O)[O-])c1)c1ccccc1 (centres undefined)	61*	152	i	i	63*
CN(C1CCCCC1)S(=O)(=O)c1ccc(C(=O)N2CCN(c3nc4ccccc4s3)CC2)cc1	21	277	i	i	.
O=C(NCCCN1CCC(Cc2ccccc2)CC1)c1ccc2nc(N3CCOCC3)sc2c1	12	327	i	i	.
O=S(=O)(NC(=NCCc1ccc(Cl)cc1)c1ccccc1Cl)c1cccs1	3	337	i	i	.
Cc1ccc(C(=O)NCC(=O)OCc2nnc(-c3ccc([N+](=O)[O-])cc3)o2)s1	-1	245	.	.	.
COc1ccccc1N1CCN(CCCNC(=O)Nc2ccccc2)CC1	3	197	i	i	.
CN1CCN(CCCNC(=O)c2ccc(CSCc3cccc(Cl)c3)o2)CC1	11	325	i	i	.
Cc1cc(OCCN2CCC(Cc3ccccc3)CC2)ccc1[N+](=O)[O-]	16	274	i	i	.
Cc1cc(N2CCN(S(=O)(=O)c3ccc(Cl)cc3)CC2)c2ccccc2n1	6	979	i	i	.
Cc1ccc(S(=O)(=O)Oc2cccc(/C=N/Nc3ccc(C(=O)O)cc3)c2)cc1	0	560	i	i	.
O=C(COC(=O)CCc1ccc(S(=O)(=O)N2CCOCC2)cc1)Nc1ccccc1OC(F)F	-5	293	.	.	.
CCCCOc1ccc(/C=C/C(=O)OCC(=O)NC(=O)NCC(C)C)cc1OCC	-14	306	i	i	.
Cc1ccc(/C=N/NC(=O)CNC(=O)c2cccc([N+](=O)[O-])c2C)o1	58*	492	i	i	5
COc1ccccc1NC(=O)N1CCN(c2ccccn2)CC1	52*	441	i	i	-4
O=C(CCC(=O)c1cccs1)c1cccs1	-20	268	i	i	.
Cc1ccc(/C=C/S(=O)(=O)NCCC(=O)NCc2ccc(F)cc2)cc1	5	206	.	.	.
COc1cccc(CN(C(=O)Cc2c[nH]c3ccccc23)C(C(=O)NC2CCCCC2)c2ccc(C)o2)c1 (centres undefined)	48	342	i	i	-124
CCC(=O)Nc1ccc2ccccc2c1	45	387	i	i	4
COc1ccc(C)cc1NC(=O)c1cc(S(=O)(=O)N2CCCCC2)ccc1N1CCOCC1	14	256	.	.	-5
CN(C)c1ccc(/C=C2\Oc3ccc(C#Cc4cccc(N)c4)cc3C2=O)cc1	i	305	.	.	.
Cc1ccc(-c2cc(C(=O)O)c3cc(Br)ccc3n2)o1	7	310	i	i	.
O=C(NC1CCCCCC1)C1CCN(C(=O)c2cccc(Cl)c2)CC1	-8	231	i	i	.
Cn1c(=O)cc(SCC(=O)NCC2CCCO2)c2ccc(Cl)cc21 (centres undefined)	5	394	i	i	.
COCCNC(=O)/C(C#N)=C/c1ccc(C(=O)O)cc1	2	214	i	i	7
